The test system of one series is NCD-WT mice. Nature of the series: Liver glycogen content in NCD-WT mice. The format is in vivo, mouse.
The test system of another series is CST-KO mice. Put plainly: Liver glycogen content in NCD-CST-KO mice. Type of series: in vivo, mouse. The settings on record: fed state, insulin 30 min, Figure 4B.
The next series has as its system mice. Nature of the series: Plasma counterregulatory hormones. The format is in vivo, mouse. The settings on record: NCD-WT mice; acute insulin for 30 minutes; n = 7; Figure 2B,C.
The test system of another series is PI3-kinase. Nature of the series: PI-3-kinase activity in anti-p85 immunoprecipitates of hepatocytes. Type of series: cell-based, mouse. The conditions noted are these: CST 100 nM for 1 hour, insulin 10 nM for 10 minutes, Figure 6E. In outline:
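Mouse hepatocytes were left untreated or exposed to CST (100 nM, 1 hr) or insulin (10 nM, 10 min), then lysed. Anti-p85 immunoprecipitates were washed and assayed with phosphatidylinositol substrate and γ-32P-ATP. Labelled lipids were extracted, mixed with reference lipids and separated by TLC (CHCl3–MeOH–H2O–NH4OH (25%), 45:35:8.5:1.5). PI3P was detected by autoradiography.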

For another series, the system named is IR, IRS-1, mTOR, AKT. Put plainly: Immunoblotting of phosphorylation signals in primary hepatocytes. Type of series: cell-based, mouse. The conditions noted are these: cultured hepatocytes; immunoblot; n = 3; Figure 6A–D.
A further series has as its system GSK-3β. Put plainly: Immunoblotting of GSK-3β in liver. The format is in vivo, mouse. The conditions noted are these: liver of fasted NCD-WT and DIO-WT mice; immunoblot; n = 4; Figure 9A,B.

Consider insulin, for which the “effect on liver glycogen level” value with NCD-WT mice (fasted NCD-WT mice, insulin 30 minutes, CST 2 μg/g body weight acute (1 hour) and chronic (10–15 days), Figure 1A,C,D) is “restored glycogen level”. Also, the “fold increase in hepatic glycogen content” value with NCD-WT mice (fasted lean mice, CST or insulin alone) is on record as “> fivefold”. The “effect on hepatic glycogen content” value with CST-KO mice is “failed to increase”. The “effect on plasma noradrenaline and adrenaline levels” value in the series on mice was “raised plasma noradrenaline and adrenaline levels only in the fasted state”. Moreover, the “effect on PI3-kinase activity (PI3P formation)” value with PI3-kinase is “stimulated PI3-kinase activity”. Also, the “effect on tyrosine phosphorylation of IR and IRS-1” value in the series with IR, IRS-1, mTOR, AKT was “stimulated tyrosine phosphorylation”. Moreover, in the series with GSK-3β, the “effect on GSK-3β Ser9 phosphorylation” value is “increased GSK-3β Ser9 phosphorylation”.

The values above are taken from publication PMC10754386 (Acta physiologica (Oxford, England), 2022).
